Source: PubChem (several laboratories)
GSK3B inh = blocks human GSK3beta kinase activity. P49841. GST-GSK3beta kinase, ADP-Glo luminescence, 60 min; hits give low values. activity score (negative = inhibition), % at 10 µM. 0.038% of 300,000 active;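 active = more than half of replicate wells score below -50%, meaning over 50% inhibition versus plate controls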
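Assay system: GST-tagged human GSK3beta kinase, cell-free; Input: 1.6 ng GSK3beta; Medium: Tris/MgCl2 kinase buffer; Timing: 60 min enzyme reaction, room temperature; Signal: ADP-Glo luminescence quantifying ADP generated by kinase; Evaluation: score relative to plate controls; Benchmarks: DMSO neutral wells and GW8510 at 20 µM as positive.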
Pemphigus Ab inh = inhibitors of pemphigus antibody binding to human desmoglein-3; 0.48% of 310,000 active; DSG3-coupled beads, scFv-anti-DSG3-GFP binding, flow cytometry; hits give low values; AID 588358; binding (percent of control), % at 10 µM;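 active = binding more than 3 SD below its plate's average and above zero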;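 also: hits lower antibody fragment binding to DSG3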
Target sequence (P32926 whole entry, looked up, the tested form may be a part): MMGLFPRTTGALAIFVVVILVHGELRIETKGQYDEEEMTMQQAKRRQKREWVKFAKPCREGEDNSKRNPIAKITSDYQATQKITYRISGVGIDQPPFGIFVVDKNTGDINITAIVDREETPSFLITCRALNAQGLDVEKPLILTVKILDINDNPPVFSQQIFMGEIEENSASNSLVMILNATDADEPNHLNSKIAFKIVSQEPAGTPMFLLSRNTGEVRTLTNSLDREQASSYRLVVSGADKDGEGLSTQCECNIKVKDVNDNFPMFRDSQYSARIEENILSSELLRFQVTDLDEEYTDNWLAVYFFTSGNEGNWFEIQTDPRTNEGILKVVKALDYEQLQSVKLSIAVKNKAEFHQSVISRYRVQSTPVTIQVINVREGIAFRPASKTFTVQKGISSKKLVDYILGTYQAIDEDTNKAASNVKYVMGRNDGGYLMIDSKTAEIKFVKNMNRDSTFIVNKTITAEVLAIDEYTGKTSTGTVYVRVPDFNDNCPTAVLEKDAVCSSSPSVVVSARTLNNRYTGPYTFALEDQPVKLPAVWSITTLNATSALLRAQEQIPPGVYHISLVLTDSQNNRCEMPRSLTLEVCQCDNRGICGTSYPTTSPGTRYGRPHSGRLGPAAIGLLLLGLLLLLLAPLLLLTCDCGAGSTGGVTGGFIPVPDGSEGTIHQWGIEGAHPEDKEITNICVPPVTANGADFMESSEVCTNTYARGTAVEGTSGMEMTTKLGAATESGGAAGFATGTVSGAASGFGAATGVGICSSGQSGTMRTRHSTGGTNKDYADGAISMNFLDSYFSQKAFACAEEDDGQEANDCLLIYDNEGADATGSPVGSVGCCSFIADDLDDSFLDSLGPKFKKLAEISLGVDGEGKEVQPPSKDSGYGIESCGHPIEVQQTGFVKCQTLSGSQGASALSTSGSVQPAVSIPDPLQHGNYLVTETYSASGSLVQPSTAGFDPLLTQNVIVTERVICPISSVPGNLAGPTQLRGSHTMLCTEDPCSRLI
MT1-MMP act inh = MT1-MMP (human) activation inhibition | P50281 | HT1080 RFP-PRO-GFP cells, GFP/RFP ratio fluorescence, overnight; percent of plate control window, DMSO zero | GFP/RFP ratio change, % at 20 µM | 0.061% of 360,000 active | AID 651647;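 active = GFP/RFP ratio change of at least 30% with cell ATP level not reduced by more than half and red fluorescence within 50% of control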
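Assay system: HT1080 cells carrying an RFP-PRO-GFP reporter | Dosing: Single dose of 20 µM compound, 1% DMSO final | Incubation: Cells overnight before dosing, compound overnight, 37 °C, 5% CO2 | Evaluation: GFP/RFP fluorescence ratio | Control set: DMSO and RFP-L50D-GFP cell wells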
GSK3 alpha inh = human GSK-3 alpha kinase inhibition | P49840 | ADP-Glo luminescence, 60 min | inhibition, % at 10 µM | 0.1% of 320,000 active;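 active = more than half of replicates show inhibition above 20%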;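 also: GST-tagged GSK-3 alpha with peptide substrate and 25 µM ATP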
STK33 inh = blocks human STK33 kinase activity. purified STK33, MBP phosphorylation, ADP-Glo luminescence. inhibition, % at 10 µM. AID 2661. Q9BYT3. 0.073% of 320,000 active;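 active = inhibition at or above 25%, using the most active replicate where run in duplicate; inactive = inhibition below 25%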
Of the large screens only hits and unclear results are named; the others gave an inactive call. Shown are actives, neighbours in structure and some others; about 0.63% of the full set was active somewhere.

C#CCN1CCc2onc(-c3ccc(Br)cc3)c2C1=O	none (no result: GSK3B inh, Pemphigus Ab inh, GSK3 alpha inh, STK33 inh)
CCNc1nc(-c2sc(NC(=O)C(C)(C)C)nc2C)c(-n2cc(-c3ccccc3)nn2)s1	none (no result: GSK3B inh, Pemphigus Ab inh, GSK3 alpha inh, STK33 inh)
Cc1c(C2=CCN(S(=O)(=O)c3ccc(Br)cc3)CC2)c2ccccc2n1C	none
Cc1cccc(C)c1N1CCN(C(c2cc3ccccc3o2)c2nnnn2C(C)(C)C)CC1 (stereo unspecified)	none (no result: GSK3B inh, Pemphigus Ab inh, GSK3 alpha inh, STK33 inh)
O=C(NCCCCCCNC(=O)OCc1ccccc1)OCc1ccccc1	Pemphigus Ab inh 6.8 (no result: GSK3B inh, GSK3 alpha inh, STK33 inh)
CN(Cc1c(C(=O)N/N=C/c2ccc(O)cc2)nnn1-c1nonc1N)c1ccccc1	GSK3 alpha inh 75
CC(=C/c1ccco1)/C=N/NC(=O)c1nnn(-c2nonc2N)c1CN(C)C	GSK3 alpha inh 59 (no result: Pemphigus Ab inh)
CC(C)CNc1nc(N)c([N+](=O)[O-])c(NCC2CCCO2)n1 (stereo unspecified)	GSK3 alpha inh 58.9
COCCCNc1nc(N)c([N+](=O)[O-])c(NCC2CCCO2)n1 (stereo unspecified)	GSK3 alpha inh 81.1
Cc1ccc(-c2csc(C(O)c3ccc(F)c(F)c3)n2)cc1C (stereo unspecified)	none (no result: GSK3B inh, Pemphigus Ab inh, GSK3 alpha inh, STK33 inh)
CCc1nc2ccc(C(=O)NCc3ccc4c(c3)OCO4)cn2c1N(CCC(C)C)CCN(C)C	none (no result: GSK3B inh, Pemphigus Ab inh, GSK3 alpha inh, STK33 inh)
COc1ccc(C2=CCCCCC2)cc1OC	none (no result: GSK3B inh, GSK3 alpha inh, STK33 inh)
Cc1cccc(/C(N)=N/OC(=O)c2ccc3c(c2)OCO3)c1	STK33 inh 31.6
O=C(Nc1ccc(F)cc1)C1CC(=O)n2cnnc2N1 (stereo unspecified)	none
N/C(=N\OC(=O)c1ccc2c(c1)OCO2)c1cccc([N+](=O)[O-])c1	none
CNc1ccccc1C(C)(C)c1cc(-c2cccc([N+](=O)[O-])c2)no1	none
CC(C)NC(=O)C1(C)CSCC(=O)N1CCCN1CCOCC1 (stereo unspecified)	none (no result: GSK3B inh, Pemphigus Ab inh, GSK3 alpha inh, STK33 inh)
CC(C)NC(=O)C1(C)CN(S(C)(=O)=O)CC(=O)N1Cc1ccco1 (stereo unspecified)	none (no result: GSK3B inh, Pemphigus Ab inh, GSK3 alpha inh, STK33 inh)
CC(C)CNc1nc(N)c([N+](=O)[O-])c(NC2CCCCC2)n1	none
CCc1cc(C)cc(OCCNC(=O)c2ncn[nH]2)c1	none
Cc1cc2nc(-c3ccc(F)cc3)c(Cc3cccc(Cl)c3)n2c(C)c1Br	none (no result: GSK3B inh, Pemphigus Ab inh, GSK3 alpha inh, STK33 inh)
Clc1ccc(CSc2ccc(-c3ccccn3)nn2)cc1	Pemphigus Ab inh 13.3
Cc1ccc(-n2ncc3c(=O)[nH]c(SCC(=O)N4CCN(c5ccccc5)CC4)nc32)cc1	Pemphigus Ab inh -32.3
Cc1ccc(C)c(N2CCN(C(=O)CCCn3c(=S)[nH]c4cc5c(cc4c3=O)OCO5)CC2)c1	Pemphigus Ab inh 78
O=C(N/N=C/C(Cl)=C\c1ccccc1)c1ccco1	Pemphigus Ab inh 88.5
COc1ccc2cc(C3CC=C(CO)CN3S(=O)(=O)c3ccccc3[N+](=O)[O-])n(C(=O)OC(C)(C)C)c2c1 (stereo unspecified)	none (no result: GSK3B inh, Pemphigus Ab inh, GSK3 alpha inh, STK33 inh)
CCn1c(C(C#N)/C(=N\S(=O)(=O)c2cccs2)c2ccccc2)nc2ccccc21 (stereo unspecified)	Pemphigus Ab inh 73.9
O=C(OCC(=O)C12CC3CC(CC(C3)C1)C2)c1ccccc1O	Pemphigus Ab inh 70 (no result: GSK3B inh)
CO[C@@H]1CN(C)C(=O)c2ccc(NC(=O)c3ccccc3F)cc2OC[C@@H](C)N(CC2CCOCC2)C[C@@H]1C	none (no result: GSK3B inh, Pemphigus Ab inh, GSK3 alpha inh, STK33 inh)
Cc1c(O)cc2c(c1O)C(=O)CC(c1ccc(O)cc1)O2 (stereo unspecified)	Pemphigus Ab inh 77.2
Cc1ccn2c(=O)nc(SCC(=O)c3ccc(Cl)cc3)nc2c1	none
O=C(CSc1ncnc2c1oc1ccccc12)Nc1nc2ccccc2s1	none
Nc1ccc(O)cc1C(=O)OCC(=O)C12CC3CC(CC(C3)C1)C2	none (no result: GSK3B inh)
C=CCN=C(NC#N)SCC(=O)c1cccc(OC)c1	GSK3B inh -69, GSK3 alpha inh 82
Cc1ccc(-c2nc(CCN3C(=O)c4ccccc4C3=O)cs2)cc1	none
O=C1NCCCc2c1oc1ccc(O)cc21	GSK3B inh -77.8, GSK3 alpha inh 94.6, STK33 inh 79.9
CCCNC(=O)C1(C)CCN(C(=O)c2cccnc2Oc2ccccc2)C1 (stereo unspecified)	none (no result: GSK3B inh, Pemphigus Ab inh, GSK3 alpha inh, STK33 inh)
CC(C)Cc1cc(C(=O)Nc2cc(Cl)ccc2Cl)no1	Pemphigus Ab inh -39.0
COC(=O)C(C(=O)OC)c1ccc(NC(=O)c2cccc(Cl)c2)cc1	Pemphigus Ab inh 84.8 (no result: MT1-MMP act inh)
O=C(CCN1CCN(c2ccccc2)CC1)N/N=C/c1ccc(O)c(O)c1O	Pemphigus Ab inh 80 (no result: GSK3 alpha inh, STK33 inh)
O=c1cc(-c2ccccc2)c2c(O)cc(O)cc2o1	GSK3B inh -58, GSK3 alpha inh 72
C[C@@H]1Cc2c(O)c(O)cc(O)c2C(=O)O1	none (no result: Pemphigus Ab inh)
CCCNCC1COc2ccccc2O1 (stereo unspecified)	GSK3B inh -52 (no result: Pemphigus Ab inh, MT1-MMP act inh)
O=C1C=C(O)c2c(O)cc(O)c(O)c2C1=O	Pemphigus Ab inh 79
CCCCCCCCN1C(=O)[C@H](CC(=O)N2CCN(C(=O)OCC)CC2)C[C@@]2(C(=O)OC)CC(C)(C)CC=C12	none (no result: GSK3B inh, Pemphigus Ab inh, GSK3 alpha inh, STK33 inh)
CC1=CCC2C(=O)N(c3ccc(C)cc3)C(=O)C2C1 (stereo unspecified)	none
O=C1C=CC(O)(c2cc(=O)c3c(O)cc(O)cc3o2)C=C1	STK33 inh 38.4
O=C1NC[C@H](CCCCN2CCN(CC3CCCCC3)C(=O)C2=O)N(CC2CCCCC2)C1=O	none (no result: GSK3B inh, Pemphigus Ab inh, GSK3 alpha inh, STK33 inh)
CCCCCCCCN1CC(Cc2cc3ccccc3c3ccccc23)N(c2ccccc2)c2ccccc2C1=O (stereo unspecified)	none (no result: GSK3B inh, Pemphigus Ab inh, GSK3 alpha inh, STK33 inh)
CCc1nnc(NC(=O)CSc2ncnc3c2oc2ccccc23)s1	Pemphigus Ab inh -17
O=C(CCCn1c(=S)[nH]c2cc3c(cc2c1=O)OCO3)N1CCN(c2ccccc2F)CC1	none (no result: GSK3 alpha inh)
CCCCn1nnnc1C(c1ccccc1OC(F)(F)F)N1CCN(C/C=C/c2ccccc2)CC1 (stereo unspecified)	none (no result: GSK3B inh, Pemphigus Ab inh, GSK3 alpha inh, STK33 inh)
CCN(CC)c1ccc(/C=N/N2C(=O)c3ccccc3C2=O)cc1	Pemphigus Ab inh 63.3
CC1=C(C(=O)OCCBr)C(c2cccc3ccccc23)NC(=O)N1 (stereo unspecified)	none
CC1=CCC2C(=O)N(c3ccc(C)c(Br)c3)C(=O)C2C1 (stereo unspecified)	Pemphigus Ab inh 48.1
CC(=O)c1c(C)[nH]c(C(=O)NCc2ccc(Cl)cc2)c1C	Pemphigus Ab inh 86.8 (no result: GSK3B inh, GSK3 alpha inh, STK33 inh)
NS(=O)(=O)c1ccc(Nc2nc(-c3ccc(O)cc3O)cs2)cc1	GSK3 alpha inh 60.5
O=C(Nc1ccc(F)cc1)C(c1ccnc2ccccc12)N1CCN(CC(=O)N2CCCC2)CC1 (stereo unspecified)	none (no result: GSK3B inh, Pemphigus Ab inh, GSK3 alpha inh, STK33 inh)
Cc1ccc(NC(=O)c2sc(N)nc2-c2ccc([N+](=O)[O-])cc2)cc1C	Pemphigus Ab inh 63
CCOc1ccccc1N1CCN(CC(O)COC2CCCc3ccccc32)CC1 (stereo unspecified)	Pemphigus Ab inh -39 (no result: GSK3B inh)
